One test relates to HES1 and HEY1. The note with it: cited from earlier work.
In the next test the test system is KOPT-K1 cells. The note with it: compared to JURKAT; cited from earlier work.
Test [1] deals with Notch-dependent transcription. The test is described as follows: dual luciferase reporter assay. Format: cell-based. The note with it: TK-Renilla luciferase control reporter (Table S1). In general terms: Reporter assays use an easily measured gene product as a stand-in for the process of interest.
Test [2] deals with Notch target genes HEY1 and HES1. The test is described as follows: RT-qPCR of endogenous gene expression in NICD-transfected HEK293T cells. Format: cell-based. The note with it: 2.5 μM, 24 hours; normalized to beta actin. The procedure, abridged: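 Total RNA extracted with TRIzol; cDNA reverse-transcribed from 1 μg RNA. Transcripts quantified by SYBR-based real-time PCR, normalized to beta-actin, and analyzed by the ΔΔCt method.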

The target of test [3] is RBPJ occupancy (RBPJ-DNA interactions in cells) (Homo sapiens, UniProt Q06330). The test is described as follows: anti-RBPJ ChIP-qPCR in NICD-transfected HEK293T cells. In kind it is cell-based. The note with it: 2.5 μM, 24 hours. The gist of the method: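 HEK293T cells (DMEM, 10% FBS) co-transfected with Flag-NICD and 4xRBPJ-firefly luciferase. About 4 million cells were fixed and sonicated on ice (12 cycles, 30 s on/90 s off, 40% amplitude). ChIP used polyclonal anti-RBPJ (FC31, 1:100) with protein A-agarose. SYBR green qPCR; mean ± SEM, N = 3.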
(Real-time PCR tracks product formation cycle by cycle.)

The target of test [4] is RBPJ occupancy (RBPJ-DNA interactions in cells) (Mus musculus, UniProt P31266). The test is described as follows: anti-RBPJ ChIP-qPCR in F9 cells. In kind it is cell-based, murine. The note with it: 2.5 μM, 24 hours. The procedure, abridged:
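Murine F9 cells, grown in DMEM with 10% FBS, exposed to 2.5 µM test compound for 24 h. About 4 million cells fixed; chromatin sonicated on ice for 12 cycles (30 s on/90 s off, 40% amplitude). ChIP with polyclonal anti-RBPJ (1:100) and protein A-agarose in 500 μL. Enriched DNA quantified by SYBR green real-time PCR; Actin B serves as negative region. Mean ± SEM, N = 3.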

The test system of the next test is JURKAT cells. The test is described as follows: cell proliferation, cellular ATP. In kind it is cell-based. The note with it: 36 hours; compared to CCRF-CEM, DND-41 and CUTLL1. The gist of the method: (§1)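 T-ALL cell lines exposed to test compound for 36 h; MOLT-4 grown in RPMI 1640 with 15% FBS. Cellular ATP measured by CellTiter-Glo luminescence as an index of metabolically active cells. Proliferation expressed relative to DMSO control; mean ± SEM, N = 3.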

A further test relates to MOLT4 cells. The test is described as follows: cell proliferation, cellular ATP. In kind it is cell-based. The note with it: 36 hours. The gist of the method: as §1
In a further test the test system is DND-41 cells. The test is described as follows: cell proliferation, cellular ATP. The note with it: 36 hours. Format: cell-based. The procedure, abridged: (§2)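 Cells kept in RPMI 1640 with 15% FBS (CCRF-CEM, DND-41) and exposed to test compound for 36 h. Cellular ATP was measured by CellTiter-Glo luminescence as an index of metabolically active cells. Proliferation is expressed relative to DMSO control; mean ± SEM, N = 3.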

For a further test, the system named is CUTLL1 cells. The test is described as follows: cell proliferation, cellular ATP. In kind it is cell-based. The note with it: 36 hours.
A further test deals with CCRF-CEM cells. The test is described as follows: cell proliferation, cellular ATP. In kind it is cell-based. The note with it: 36 hours. The gist of the method: as §2
In the next test the test system is TALL-1 cells. The test is described as follows: cell proliferation, cellular ATP. In kind it is cell-based. The note with it: 96 hours; compared to JURKAT. The gist of the method:
(§3)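 HPB-ALL and TALL-1 cells (DSMZ), grown in RPMI 1640 with 15% FBS. Exposed to varying amounts of test compound for 96 h, a longer exposure chosen because these lines divide more slowly. Metabolically active cells measured as cellular ATP by CellTiter-Glo luminescence. Proliferation expressed relative to DMSO control; mean ± SEM, N = 3.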

A further test concerns HPB-ALL cells. The test is described as follows: cell proliferation, cellular ATP. In kind it is cell-based. The note with it: 96 hours; compared to JURKAT. The procedure, abridged: as §3
The subject of test [5] is patient-derived xenograft models. The note with it: cited from earlier work.
The mark [6] stands for this setting: site occupied in part through CTCF.

Sequence of RBPJ occupancy (RBPJ-DNA interactions in cells) (Mus musculus, UniProt P31266) (P31266 whole entry): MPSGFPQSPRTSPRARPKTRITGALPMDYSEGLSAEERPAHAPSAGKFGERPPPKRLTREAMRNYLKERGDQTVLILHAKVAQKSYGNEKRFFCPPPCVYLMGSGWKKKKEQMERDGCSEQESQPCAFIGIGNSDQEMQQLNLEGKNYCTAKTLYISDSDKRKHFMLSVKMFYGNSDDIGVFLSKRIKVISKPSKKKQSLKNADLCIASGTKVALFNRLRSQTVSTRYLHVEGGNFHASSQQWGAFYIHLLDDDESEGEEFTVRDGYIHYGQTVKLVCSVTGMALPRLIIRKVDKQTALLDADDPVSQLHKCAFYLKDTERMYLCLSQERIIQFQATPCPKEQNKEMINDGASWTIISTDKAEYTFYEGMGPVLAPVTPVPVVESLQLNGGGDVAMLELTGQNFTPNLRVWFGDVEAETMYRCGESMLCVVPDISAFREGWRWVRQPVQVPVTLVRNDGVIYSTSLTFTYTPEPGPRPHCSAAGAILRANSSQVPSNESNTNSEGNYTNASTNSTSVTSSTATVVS
Sequence of RBPJ occupancy (RBPJ-DNA interactions in cells) (Homo sapiens, UniProt Q06330) (Q06330 whole entry): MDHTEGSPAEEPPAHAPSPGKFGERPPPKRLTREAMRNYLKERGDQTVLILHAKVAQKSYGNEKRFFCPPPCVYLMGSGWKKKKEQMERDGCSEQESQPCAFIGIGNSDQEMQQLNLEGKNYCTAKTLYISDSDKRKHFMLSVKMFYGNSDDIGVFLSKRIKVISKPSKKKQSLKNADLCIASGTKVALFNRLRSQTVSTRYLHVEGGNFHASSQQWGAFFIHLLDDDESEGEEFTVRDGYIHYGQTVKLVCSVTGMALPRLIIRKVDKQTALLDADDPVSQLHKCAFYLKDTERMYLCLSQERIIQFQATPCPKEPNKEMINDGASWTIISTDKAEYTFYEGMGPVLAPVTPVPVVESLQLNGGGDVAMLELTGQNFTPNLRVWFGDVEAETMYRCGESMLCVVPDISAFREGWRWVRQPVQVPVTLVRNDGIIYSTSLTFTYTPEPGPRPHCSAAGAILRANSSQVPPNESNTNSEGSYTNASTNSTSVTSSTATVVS

Take `Cn1nccc1-c1ccc(C(N)=O)c(Oc2ccccc2F)c1` [RIN1]: the “expression of the classic Notch targets HES1 and HEY1” value in the test on HES1 and HEY1 was “increases the expression”. The “sensitivity of Notch-addicted KOPT-K1 cells” value in the test on KOPT-K1 cells is given as “as sensitive to RIN1 than Notch-independent JURKAT cells”.

Turning to `C[C@H](NC(=O)Cc1cc(F)cc(F)c1)C(=O)N[C@H](C(=O)OC(C)(C)C)c1ccccc1` [DAPT], in the test on HES1 and HEY1, the “expression of the classic Notch targets HES1 and HEY1” value was “decreases the expression”.

With `CC(=O)OC[C@H]1O[C@@H]([S-])[C@H](OC(C)=O)[C@@H](OC(C)=O)[C@@H]1OC(C)=O.CCP(CC)CC.[Au+]` [auranofin, Auranofin], the “transcription from the TK promoter” value in test [1] is “decreases transcription from the TK promoter”. Besides, in test [2], the “expression of HES1” value is given as “significantly decreased”, the “expression of HEY1” value is “significantly decreased” and the “expression of Notch-independent TCERG1” value is given as “remained unchanged”. Moreover, in [3], the “RBPJ occupancy at the endogenous HES1 promoter” value is listed as “decreased RBPJ occupancy at these sites significantly” and the “RBPJ occupancy at the endogenous HEY1 promoter” value is listed as “decreased RBPJ occupancy at these sites significantly”. In [4] (direct RBPJ binding site), the “RBPJ occupancy at the HES1 promoter” value is on record as “decreased RBPJ occupancy” and the “RBPJ occupancy at the ZFP334 promoter” value was “decreased RBPJ occupancy”. In test [4] (setting [6]), the “RBPJ occupancy at NANOG” value was “not effectively disrupted” and the “RBPJ occupancy at NAPRT1” value is reported as “not effectively disrupted”. The “sensitivity of proliferation (cellular ATP)” value (from here on “sensitivity of proliferation”) with JURKAT cells is given as “most resistant”. Besides, the “sensitivity of proliferation” value in the test with MOLT4 cells was “more sensitive to auranofin than JURKAT”. Also, the “sensitivity of proliferation” value in the test on DND-41 cells is given as “significantly more sensitive to auranofin than JURKAT”. Further, the “sensitivity of proliferation” value in the test on CUTLL1 cells was “significantly more sensitive to auranofin than JURKAT”. Besides, the “sensitivity of proliferation” value in the test with CCRF-CEM cells is “significantly more sensitive to auranofin than MOLT-4”. Besides, the “proliferation (cellular ATP)” value with TALL-1 cells was “decreased the proliferation”. The “proliferation (cellular ATP)” value in the test with HPB-ALL cells is “decreased the proliferation”.

Consider `CCOC(=O)COc1ccc(/C=C2\SC(=S)NC2=O)cc1OC` [IMR-1], for which, in test [5], the tumor growth entry was “impairs tumor growth”.

Values taken from publication PMC7442708 (SLAS discovery : advancing life sciences R & D, 2020).
